These results are taken from ChEMBL document CHEMBL1156595, “Studies on the antifungal properties of N-thiolated beta-lactams” (2008).

Structures are written as SMILES.

What all share (type): functional
The test system of one test is Candida albicans. The experiment in a line: Antifungal activity against Candida albicans ATCC 2091 assessed as growth inhibition zone at 50 ug after 24 hrs by Kirby-Bauer agar diffusion assay. Particulars: ATCC 2091, 24 h, read-out: IZ. In short, it runs like this: (§1)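 Disk diffusion on yeast nitrogen base agar, swabbed with a McFarland 0.5 suspension in saline. 6 mm cellulose disks carried 10 µL of a 5 mg/mL CH2Cl2 stock (50 ug per disk), air-dried, three disks per plate. Plates were sealed and incubated 24 h at 37°C. Cleared inhibition zones were measured and averaged over triplicates.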
Background: Agar diffusion results depend on both activity and mobility in agar.

The test system of another test is Pichia kudriavzevii. The experiment in a line: Antifungal activity against Candida krusei ATCC 14243 assessed as growth inhibition zone at 50 ug after 24hrs by Kirby-Bauer agar diffusion assay. Particulars: ATCC 14243, 24 h, read-out: IZ. A digest of the protocol: as §1
The next test concerns Cyberlindnera jadinii. The experiment in a line: Antifungal activity against Candida utilis ATCC 29950 assessed as growth inhibition zone at 50 ug after 24 by Kirby-Bauer agar diffusion assay. Particulars: Williopsis jadinii, read-out: IZ. A digest of the protocol:
as §1

A further test relates to Candida parapsilosis. The experiment in a line: Antifungal activity against Candida parapsilosis ATCC 22019 assessed as growth inhibition zone at 50 ug after 24 hrs by Kirby-Bauer agar diffusion assay. Conditions: Lodderomyces parapsilosis, ATCC 22019, 24 h; read-out: IZ. A digest of the protocol: as §1
The next test relates to Candida tropicalis. Kind of test: Antifungal activity against Candida tropicalis clinical isolate assessed as growth inhibition zone at 50 ug after 24 hrs by Kirby-Bauer agar diffusion assay. Conditions: read-out: IZ. A digest of the protocol: as §1
A further test concerns Nakaseomyces glabratus. The experiment in a line: Antifungal activity against Candida glabrata ATCC 15126 assessed as growth inhibition zone at 50 ug after 24 hrs by Kirby-Bauer agar diffusion assay. Particulars: ATCC 15126, 24 h, read-out: IZ. In short, it runs like this: as §1
The subject of the next test is Kluyveromyces marxianus. The experiment in a line: Antifungal activity against Candida kefyr ATCC 20409 assessed as growth inhibition zone at 50 ug after 24 hrs by Kirby-Bauer agar diffusion assay. Conditions: ATCC 20409, 24 h, read-out: IZ. A digest of the protocol:
as §1

The subject of a further test is Clavispora lusitaniae. The experiment in a line: Antifungal activity against Candida lusitaniae ATCC 34449 assessed as growth inhibition zone at 50 ug after 24 by Kirby-Bauer agar diffusion assay. Particulars: read-out: IZ. A digest of the protocol: as §1

As to `CO[C@H]1C(=O)N(SC)[C@H]1c1cccc(F)c1`, the zone of inhibition at 50 µg/disc came to 14 mm with Candida albicans; 0 mm in the test with Pichia kudriavzevii; 16 mm with Cyberlindnera jadinii; 22 mm in the test on Candida parapsilosis; 0 mm in the test on Candida tropicalis; 0 mm in the test on Nakaseomyces glabratus. The zone of inhibition at 50 µg/disc is 13 mm in the test with Kluyveromyces marxianus and 0 mm in the test with Clavispora lusitaniae.

For the molecule `CO[C@H]1C(=O)N(SC)[C@H]1c1ccc(Cl)cc1Cl`, the zone of inhibition at 50 µg/disc came to 27 mm in the test with Candida albicans; 0 mm in the test on Pichia kudriavzevii; 21 mm with Cyberlindnera jadinii; 31 mm in the test with Candida parapsilosis; 23 mm in the test with Candida tropicalis; 32 mm in the test with Nakaseomyces glabratus. The zone of inhibition at 50 µg/disc with Kluyveromyces marxianus is 28 mm; with Clavispora lusitaniae, 22 mm.

As to `CO[C@H]1C(=O)N(SC)[C@H]1c1ccccc1I`, the zone of inhibition at 50 µg/disc with Candida albicans was found to be 16 mm; in the test with Pichia kudriavzevii it was 0 mm; with Cyberlindnera jadinii it was 15 mm; in the test with Candida parapsilosis, 22 mm; in the test with Candida tropicalis, 15 mm; in the test on Nakaseomyces glabratus it was 20 mm. Also, the zone of inhibition at 50 µg/disc is 15 mm in the test on Kluyveromyces marxianus and 17 mm in the test with Clavispora lusitaniae.

Regarding `CO[C@H]1C(=O)N(SC)[C@H]1c1cc(F)c(F)c(F)c1`, the zone of inhibition at 50 µg/disc in the test with Candida albicans was determined as 25 mm; with Pichia kudriavzevii it was 0 mm; with Cyberlindnera jadinii it was 29 mm; in the test with Candida parapsilosis, 34 mm; in the test on Candida tropicalis, 19 mm; with Nakaseomyces glabratus, 18 mm. Moreover, the zone of inhibition at 50 µg/disc in the test on Kluyveromyces marxianus worked out at 17 mm; in the test on Clavispora lusitaniae it was 25 mm.

With `CSN1C(=O)[C@H](OC(C)=O)[C@@H]1CCc1ccccc1`, the zone of inhibition at 50 µg/disc in the test on Candida albicans was determined as 0 mm; in the test on Pichia kudriavzevii, 0 mm; in the test on Cyberlindnera jadinii it was 0 mm; in the test on Candida parapsilosis, 0 mm; in the test on Candida tropicalis it was 0 mm; in the test on Nakaseomyces glabratus it was 15 mm. In addition, the zone of inhibition at 50 µg/disc amounted to 13 mm in the test with Kluyveromyces marxianus and 0 mm in the test with Clavispora lusitaniae.

For the molecule `CO[C@H]1C(=O)N(SC)[C@H]1c1cc(Cl)cc(Cl)c1Cl`, the zone of inhibition at 50 µg/disc came out at 23 mm in the test with Candida albicans; 0 mm in the test on Pichia kudriavzevii; 19 mm with Cyberlindnera jadinii; 26 mm with Candida parapsilosis; 22 mm with Candida tropicalis; 31 mm in the test with Nakaseomyces glabratus. Moreover, the zone of inhibition at 50 µg/disc with Kluyveromyces marxianus was determined as 30 mm; in the test with Clavispora lusitaniae it was 23 mm.

As for `CO[C@H]1C(=O)N(SC)[C@H]1c1ccc(Cl)cc1`, the zone of inhibition at 50 µg/disc in the test with Candida albicans, with Pichia kudriavzevii, in the test on Cyberlindnera jadinii, with Candida parapsilosis, with Candida tropicalis and in the test with Nakaseomyces glabratus was 0 mm in each case. For the same molecule, the zone of inhibition at 50 µg/disc was 10 mm in the test with Kluyveromyces marxianus and 14 mm with Clavispora lusitaniae.

For the molecule `CO[C@H]1C(=O)N(SC)[C@H]1c1cc(F)cc(F)c1F`, the zone of inhibition at 50 µg/disc in the test on Candida albicans is 18 mm; in the test with Pichia kudriavzevii it was 0 mm; in the test with Cyberlindnera jadinii, 16 mm; in the test with Candida parapsilosis, 22 mm; in the test on Candida tropicalis it was 24 mm; with Nakaseomyces glabratus it was 11 mm. Besides, the zone of inhibition at 50 µg/disc in the test on Kluyveromyces marxianus is 15 mm; with Clavispora lusitaniae it was 17 mm.

`CO[C@H]1C(=O)N(SC)[C@H]1c1ccc(F)cc1`: the zone of inhibition at 50 µg/disc worked out at 16 mm with Candida albicans; 0 mm in the test on Pichia kudriavzevii; 21 mm in the test on Candida parapsilosis; 0 mm in the test on Candida tropicalis; 0 mm with Nakaseomyces glabratus; 0 mm with Clavispora lusitaniae.
